No end group written: not given here.

What is called Ki is a measure of affinity in units of concentration, obtained from inhibition or displacement. Low values mean a stronger hold on the target, high ones a looser hold on the target.

For test [1], the target named is full-length CAL (Homo sapiens, UniProt Q9HD26). Kind of test: Fluorescence polarization direct binding, full-length CAL. The settings on record: 30 nM reporter titrated with full-length CAL. In outline:
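Direct titration: full-length CAL pre-incubated 10–30 min at room temperature in FP buffer (storage buffer 25 mM Tris pH 8.5, 150 mM NaCl, 0.02% NaN3, 0.1 mM ATP, plus 0.1 mg/mL bovine IgG, 0.5 mM Thesit) containing fluorescent peptide. Serially diluted into the same buffer, then 10 min incubation and 15 min equilibration at 24 °C. Polarization read at ex 485/em 525 nm.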

Test [2] deals with T1, CAL PDZ domain (CALP) (Homo sapiens, UniProt Q9HD26). Kind of test: Fluorescence polarization competition binding, CALP with F*C-GBG4_10 reporter. For orientation: In fluorescence polarisation assays a small probe gives low polarisation when free and higher when bound to something large.
The target in test [3] is T1, CAL PDZ domain (CALP). The test is described as follows: Fluorescence polarization competition binding, CALP with F*C-SSR5_10 reporter. In outline: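 Competition FP using fluorescein-5-maleimide-labelled Cys-peptide reporter in FP buffer: storage buffer (25 mM Tris pH 8.5, 150 mM NaCl, 0.02% NaN3, 0.1 mM TCEP or 1 mM DTT) plus 0.1 mg/mL bovine IgG and 0.5 mM Thesit. Unlabelled Cys-peptides titrated into reporter–protein mix, 15 min at 24 °C. Ex 485/em 525 nm. Ki fit with free protein from exact cubic solution, using known reporter Kd.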

Test [4] concerns the target T2, NHERF1 PDZ1 domain (N1P1) (Homo sapiens, UniProt O14745).
T2 sequence (O14745 1-139): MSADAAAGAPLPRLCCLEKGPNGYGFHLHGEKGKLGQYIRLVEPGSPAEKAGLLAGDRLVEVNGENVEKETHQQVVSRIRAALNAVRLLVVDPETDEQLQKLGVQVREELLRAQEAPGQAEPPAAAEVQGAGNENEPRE
Kind of test: Fluorescence polarization direct binding, NHERF1 PDZ1. The note with it: titration with increasing N1P1.

The target of test [5] is T3, NHERF1 PDZ2 domain (N1P2) (Homo sapiens, UniProt O14745).
T3 sequence (O14745 132-299): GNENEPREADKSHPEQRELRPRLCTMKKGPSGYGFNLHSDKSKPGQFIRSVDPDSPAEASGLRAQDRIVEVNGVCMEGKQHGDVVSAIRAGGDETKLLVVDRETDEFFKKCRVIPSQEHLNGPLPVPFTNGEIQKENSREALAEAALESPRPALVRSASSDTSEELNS
The test is described as follows: Fluorescence polarization direct binding, NHERF1 PDZ2. The settings on record: titration with increasing N1P2.

On to `CC(C)C[C@H](NC(=O)[C@H](CCCNC(=N)N)NC(=O)[C@@H](NC(=O)[C@H](CC(=O)O)NC(=O)[C@H](CCC(N)=O)NC(=O)[C@@H](NC(=O)[C@H](CCC(=O)O)NC(=O)[C@H](CCC(=O)O)NC(=O)[C@H](CCC(=O)O)NC(=O)[C@@H](NC(=O)c1ccc2c(c1)C(=O)OC21c2ccc(O)cc2Oc2cc(O)ccc21)[C@@H](C)O)C(C)C)[C@@H](C)O)C(=O)O` [F*-CFTR10], for which, in test [1], the “interaction in FP titration” value is given as “too weak to be fit”.
As to CREKKFFSTIL [C-GBG4_10], the results for the Ki in test [2] and in test [3] were 109 ± 12 µM and 63 ± 15 µM, respectively.
Turning to “F*C-SCR6: fluorescent reporter peptide with a scrambled sequence (C(fluorescein‑5‑maleimide)QVTLDR)”, the “FP shift of reporter” value in test [4] and in test [5] was “neither domain caused an FP shift” in each case.

Source of the values: PMC2582146 (Biochemistry, 2008).
